Results from ChEMBL document CHEMBL3393048, “Discovery of potent cytotoxic ortho-aryl chalcones as new scaffold targeting tubulin and mitosis with affinity-based fluorescence” (J Med Chem, 2014).
Calls of active or inactive are those of the source. The calls are words filed in the database; no cut-off is given here.

How the values were obtained:
[1] = test system: A549; experiment: Induction of apoptosis in human A549 cells assessed as early apoptotic cells at 1 uM after 48 hrs by Annexin V-FITC/propidium iodide staining-based flow cytometry (reference value: 0.47%); format: functional
[2] = test system: A549; experiment: Antiproliferative activity against human A549 cells after 48 hrs by SRB method; format: functional, cell-based; details: A549, 48 h
Method in brief: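 SRB assay. Cells in DMEM high glucose with 10% FBS were seeded at 5000/well and grown 24 h; a day-0 plate was fixed at that point. Compounds were added in triplicate for 48 h. Cells were fixed with TCA at 4 °C for 1 h, stained with 0.4% SRB, and the dye was solubilized in 10 mM Tris pH 10.4. OD was read at 515 nm with day-0 OD subtracted. IC50 came from nonlinear regression of dose–response curves from at least two independent experiments.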

[3] = test system: A2780; experiment: Drug resistance index, ratio of IC50 for taxol-resistant human A2780 cells to IC50 for human A2780 cells; format: functional
Method in brief: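 Drug resistance index = IC50 in the resistant line / IC50 in its parental line. […] Pairs: A549/CDDP vs A549, MCF-7/DOX vs MCF-7, A2780/TAX vs A2780, HCT-8/VCT vs HCT-8.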

[4] = test system: A549; experiment: Induction of apoptosis in human A549 cells assessed as apoptotic cells after 48 hrs by Annexin V-FITC/propidium iodide staining-based flow cytometry; format: functional, cell-based
[5] = target: Tubulin; experiment: Inhibition of tubulin polymerization (unknown origin) by DAPI staining-based fluorescence microscopy; format: protein-complex assay, Homo sapiens
Method in brief: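 Purified tubulin (99% pure; 20 μM as supplied) mixed with compound in general tubulin buffer (80 mM PIPES pH 6.9, 2.0 mM MgCl₂, 0.5 mM EGTA) with 1 mM GTP, 20% glycerol and DAPI reporter. Polymerization tracked kinetically at 37 °C as fluorescence rise (ex 360, em 450 nm). Duplicate wells per concentration. IC50 from at least two independent experiments.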

[6] = target: T1, Tubulin (Homo sapiens) (UniProt P68371+Q9H4B7+P0DPH7+P68366+Q13509+Q71U36+P04350+Q3ZCM7+P07437+P68363+Q9BQE3+Q6PEY2+Q13885+Q9BVA1+Q9BUF5); experiment: Binding affinity to tubulin (unknown origin) at 4 uM after 30 mins by fluorescence assay; format: protein-complex assay
Method in brief: (§1)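 Intrinsic fluorescence on tubulin binding. Compounds were mixed with tubulin (4 μM or 8 μM) in general tubulin buffer and incubated 30 min. Readings were excitation 430/emission 510 nm or excitation 365/emission 465 nm, with kinetic reads from mixing. ΔF = stable emission minus tubulin-only fluorescence. Optimal wavelengths were set by wavelength scanning.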

[7] = target: T1, Tubulin (Homo sapiens); experiment: Binding affinity to tubulin (unknown origin) after 30 mins by fluorescence assay; format: protein-complex assay; method in brief: as §1
[8] = target: T1, Tubulin (Homo sapiens); experiment: Binding affinity to tubulin (unknown origin) at 4 uM by fluorescence assay; format: protein-complex assay; details: TDE = time-dependent effect; method in brief: as §1
[9] = test system: A549; experiment: Induction of apoptosis in human A549 cells assessed as late apoptotic cells at 0.5 uM after 48 hrs by Annexin V-FITC/propidium iodide staining-based flow cytometry (reference value: 0.10%); format: functional

## CN(C)c1ccc(/C=C/C(=O)c2ccccc2-c2ccc(F)cc2)cc1
[1]
  Activity: 41.02%
[2]
  IC50: 73 nM
[3]
  Ratio IC50: 0.52
[4]
  Activity: Dose-dependent effect
[5]
  IC50: 3.6 µM
[6]
  Activity: Active
[7]
  Activity: Dose-dependent effect
[8]
  Activity: tde
[9]
  Activity: 41.85%
